Tests used:
[1] = Cmax in ICR mouse at 15 mg/kg, ip by LC-MS/MS analysis; format: ADME, organism-based; set-up: dose 15 mg/kg, route intraperitoneal; settings: in vivo
How it was run: (§1)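 Male ICR mice (5–6 weeks, 20–25 g), single doses of 1, 5 or 15 mg/kg in 10% DMSO/PEG300, given iv by tail vein, ip, or orally by gavage. Three to four mice per time point, euthanized under isoflurane, blood drawn from posterior vena cava. Plasma protein precipitated with acetonitrile containing internal standard, then LC-MS/MS (MRM m/z 388.2→192). Noncompartmental analysis of mean concentration-time data, AUCinf by trapezoidal rule with extrapolation, CL = dose/AUCinf, Cmax read from the curve. F = (AUCnon-iv × dose iv)/(AUCiv × dose non-iv). n = 3 per dose group.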

[2] = Cmax in ICR mouse at 15 mg/kg, iv by LC-MS/MS analysis; format: ADME, organism-based; set-up: dose 15 mg/kg, route intravenous; settings: in vivo; how it was run: as §1
[3] = system: Liver microsome; assay: Drug metabolism in rat liver microsomes assessed as (3-(1H-indol-2-yl)phenyl)(3,4,5-trimethoxyphenyl)methanol formation at 0.5 uM after 2 hrs by LC-MS/MS analysis in presence of 3 mM NADPH; format: ADME
How it was run: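 Pooled liver microsomes (1 mg/ml protein) incubated with 0.5 µM substrate and 3 mM NADPH in 65 mM potassium phosphate, pH 7.4, 1% methanol, at 37°C for 2 h. Stopped with ice-cold acetonitrile containing internal standard, centrifuged. Supernatant analysed by LC-MS/MS on a C18 column, 15-min gradient, with product ion scans for metabolite identification.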

[4] = Metabolic stability in human liver microsomes assessed as half life during phase 1 at 0.5 uM by LC-MS/MS analysis in presence of 3 mM NADPH and absence of UDPGA; format: ADME; settings: read-out: alphat1/2
How it was run: (§2)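 Pooled liver microsomes (1 mg/ml) incubated with 0.5 µM substrate and 3 mM NADPH in 65 mM potassium phosphate, pH 7.4, 1% methanol, at 37°C. The phase I+II set also had 5 mM UDPGA, 5 mM D-saccharolactone, 50 µg/ml alamethicin and 3 mM MgCl2. Stopped at 10–90 min with cold acetonitrile plus internal standard. Parent remaining by LC-MS/MS relative to time 0. t1/2 from a two-parameter single exponential decay fit; n = 2–3.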

[5] = Mean residence time (infinity) in ICR mouse at 1 mg/kg, iv by LC-MS/MS analysis; format: ADME, organism-based; set-up: dose 1 mg/kg, route intravenous; settings: in vivo; how it was run: as §1
[6] = Antitumor activity against human MESSA/DX5 cells xenografted in nu/nu mouse assessed as decrease in tumor growth at 10 mg/kg, ip 2 days per week for weeks; format: functional; settings: MES-SA/Dx5, ip, 48 h, route intraperitoneal
[7] = Plasma concentration in ICR mouse at 15 mg/kg, ip measured for 30 hrs by LC-MS/MS analysis; format: ADME, organism-based; set-up: dose 15 mg/kg, route intraperitoneal
How it was run: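 Male ICR mice given 15 mg/kg intraperitoneally in 10% DMSO/PEG300. Plasma from 3–4 mice per time point was collected via the posterior vena cava, protein-precipitated with acetonitrile plus internal standard, and quantified by LC-MS/MS (MRM m/z 388.2→192).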

[8] = AUC (infinity) in ICR mouse at 15 mg/kg, po via gavage by LC-MS/MS analysis; format: ADME, organism-based; set-up: time infinity, dose 15 mg/kg, route oral; settings: plasma; how it was run: as §1
[9] = Metabolic stability in dog liver microsomes assessed as half life during phase 1 and 2 at 0.5 uM by LC-MS/MS analysis in presence of 3 mM NADPH and […] UDPGA; format: ADME, Canis lupus familiaris; settings: read-out: alphat1/2
[10] = Mean residence time (infinity) in ICR mouse at 15 mg/kg, po via gavage by LC-MS/MS analysis; format: ADME, organism-based; set-up: dose 15 mg/kg, route oral; settings: in vivo; how it was run: as §1
[11] = Tmax in ICR mouse at 1 mg/kg, po by LC-MS/MS analysis; format: ADME, organism-based; set-up: dose 1 mg/kg, route oral; settings: in vivo
How it was run: (§3)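 Male ICR mice (5–6 weeks, 20–25 g) dosed by gavage in 10% DMSO in PEG300. Three to four mice per time point were euthanized under isoflurane and blood taken from the posterior vena cava. Plasma was acetonitrile-precipitated and analysed by LC-MS/MS (MRM m/z 388.2→192). Tmax read by visual inspection. F = (AUC_oral × dose_iv)/(AUC_iv × dose_oral), with AUC_inf by trapezoidal rule; n = 3/dose group.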

[12] = Oral bioavailability in ICR mouse at 15 mg/kg via gavage after 30 mins by LC-MS/MS analysis; format: ADME, organism-based; settings: in vivo; how it was run: as §3
[13] = Metabolic stability in mouse liver microsomes assessed as half life during phase 1 at 0.5 uM by LC-MS/MS analysis in presence of 3 mM NADPH and absence of UDPGA; format: ADME; settings: read-out: alphat1/2
How it was run: (§4)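 Pooled liver microsomes at 1 mg/ml protein with 3 mM NADPH, 0.5 μM substrate in 65 mM potassium phosphate pH 7.4, 1% methanol, 37°C. Incubations stopped at 10, 20, 30, 60 and 90 min with ice-cold acetonitrile plus internal standard, then LC-MS/MS of parent remaining relative to time 0. Half-life from a two-parameter single exponential decay fit; n = 2 to 3.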

[14] = Bioavailability in ICR mouse at 5 mg/kg, ip by LC-MS/MS analysis; format: ADME, organism-based; settings: in vivo; how it was run: as §1
[15] = Metabolic stability in rat liver microsomes assessed as half life during phase 1 at 0.5 uM by LC-MS/MS analysis in presence of 3 mM NADPH and absence of UDPGA; format: ADME; settings: read-out: alphat1/2; how it was run: as §4
[16] = Metabolic stability in dog liver microsomes assessed as half life during phase 1 at 0.5 uM by LC-MS/MS analysis in presence of 3 mM NADPH and absence of UDPGA; format: ADME, Canis lupus familiaris; settings: read-out: alphat1/2; how it was run: as §2
[17] = Clearance in ICR mouse at 5 mg/kg, iv by LC-MS/MS analysis; format: ADME, organism-based; set-up: dose 5 mg/kg, route intravenous; settings: in vivo; how it was run: as §1

COc1cc(C(=O)c2cccc(-c3cc4ccccc4[nH]3)c2)cc(OC)c1OC
Cmax [1]: 4290 ng/mL | Cmax [2]: 7530 ng/mL | Drug metabolism [3]: metabolite_detected | half-life at 0.5 µM [4]: 24 min | MRT inf [5]: 180 min | inhibition in vivo at 10 mg/kg [6]: 76% | concentration at 30 h [7]: > 71 ng/mL | AUC(0-inf) [8]: 1070 ng·h/mL | half-life at 0.5 µM [9]: 33 min | MRT inf [10]: 534 min | Tmax [11]: 30 min | bioavailability [12]: 8% | half-life at 0.5 µM [13]: 37 min | bioavailability [14]: 95% | half-life at 0.5 µM [15]: 42 min | half-life at 0.5 µM [16]: 29 min | clearance [17]: 22 mL/min/kg

From ChEMBL document CHEMBL3526142, “Biotransformation of a novel antimitotic agent, I-387, by mouse, rat, dog, monkey, and human liver microsomes and in vivo pharmacokinetics in mice” (Drug Metab Dispos, 2011)
